S1P3 antag = antagonists of human S1P3 receptor | CHO S1P3 NFAT-BLA reporter, FRET fluorescence, antagonist mode | Q99500 | hit rate 0.27% among 170,000 | inhibition, % at 4.98 µM;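 active means inhibition above the plate cutoff, the mean inhibition of test wells on that plate plus 3 SD, cut at about 28% in these data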;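 further: cells challenged with S1P at its EC80 of 0.8 µM; blue over green emission ratio from cleaved BLA substrate after 4 h stimulation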
Pf gametocyte = kills late stage P. falciparum gametocytes; P. falciparum stage V gametocytes, ATP luminescence, 24 h; inhibition, % at 10.9 µM; hit rate 0.065% among 150,000; AID 743093;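 active means inhibition above the mean plus 3 SD of compounds within the control limits, set per campaign, cut at about 38% in these data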
S1P4 ag = human S1P4 receptor agonism; O95977; S1P4-expressing cell line, agonist reporter assay; activation, % at 4.98 µM; hit rate 0.35% among 220,000; AID 1509; in the data active means activation above about 11%
Target sequence (O95977 whole entry, looked up): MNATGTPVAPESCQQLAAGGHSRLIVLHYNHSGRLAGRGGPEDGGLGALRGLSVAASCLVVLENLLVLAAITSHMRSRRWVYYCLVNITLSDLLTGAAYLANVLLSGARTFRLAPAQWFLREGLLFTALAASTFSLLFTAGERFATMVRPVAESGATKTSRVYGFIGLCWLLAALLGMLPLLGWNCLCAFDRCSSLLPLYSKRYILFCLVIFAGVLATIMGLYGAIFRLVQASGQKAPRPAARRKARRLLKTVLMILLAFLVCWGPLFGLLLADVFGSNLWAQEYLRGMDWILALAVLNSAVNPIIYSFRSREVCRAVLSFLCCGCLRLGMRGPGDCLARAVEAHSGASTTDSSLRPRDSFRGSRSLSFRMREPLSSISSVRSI
Calb biofilm kill = mixtures killing C. albicans biofilm; hit rate 0.02% among 120,000; inhibition, % at 7.6 µM; C. albicans biofilm persisters + clotrimazole, fluorescence viability; primary screen in compound mixtures of four per well; AID 1242;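 active means inhibition above 30.3% in the primary screen of four-compound pools, then above 30% when the compound was retested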;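 further: compounds exposed to preformed 24 h biofilms for 48 h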
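Incubation: 24 h biofilm formation, then 48 h compound exposure, 37 °C | Material: C. albicans biofilms | Buffer or medium: RPMI/MOPS medium, pH 7.0 | Measured by: 2-h Alamar Blue fluorescence, 535/590 nm excitation/emission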
S1P4 antag = blocks the human S1P4 receptor | AID 1510 | inhibition, % at 4.98 µM | S1P4-expressing cells, antagonist mode, reporter read-out | hit rate 0.26% among 220,000 | O95977; in the data active means inhibition above about 29%
S1P4 antag cf = confirmation of human S1P4 receptor antagonists. shares compounds with S1P4 antag. S1P4-expressing cell line, antagonist mode, reporter read-out. inhibition, % at 4.98 µM. hit rate 71% among 520; in the data active means inhibition above about 30%
S1P1 antag = counter-screen for S1P4 antagonists: antagonists of human S1P1. inhibition, % at 4.98 µM. AID 1564. cell-based S1P1 antagonist counterscreen, inhibition. hit rate 37% among 520. shares compounds with S1P4 antag; in the data active means inhibition above about 40%;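 further: receptor stimulated with S1P near its EC80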
Numbers stand for hits; i = inactive; nt = no result shown. In the library only some 0.77% were active in any assay of this set; here they are far more common.

SMILES | S1P3 antag | Pf gametocyte | S1P4 ag | Calb biofilm kill | S1P4 antag | S1P4 antag cf | S1P1 antag
COc1ccc(OC)c(NC=C2C(=O)OC(C)(C)OC2=O)c1 | i | nt | i | nt | i | nt | nt
COc1ccc(N(C=O)C(C(=O)Nc2c(C)cccc2C)c2ccccc2)cc1 (stereo not given) | nt | i | nt | nt | nt | nt | nt
Cc1ccc(NC(=O)N2C3CCCC2CC(NC(=O)C(C)(C)C)C3)cc1 (stereo not given) | nt | i | nt | nt | nt | nt | nt
CS/C(=N\S(=O)(=O)c1cccs1)Nc1cccc(Cl)c1C | i | nt | i | i | i | nt | nt
O=C1C2C3C=CC(C3)C2C(=O)N1c1ccc(-c2nc(-c3ccccc3)nc3ccccc23)cc1 (stereo not given) | nt | i | nt | nt | nt | nt | nt
CC(C)CCNC(=S)NC1CCCC1 | nt | nt | i | nt | i | nt | nt
COc1ccc2cc(/C=N/O)c(Cl)nc2c1 | i | i | i | i | i | nt | nt
N#Cc1ccc(/C=C/C(=O)c2cccnc2)cc1 | i | i | i | i | 44.3 | 53.5 | 52.3
COC(=O)c1cn(Nc2ncc(C(F)(F)F)cc2Cl)c(=O)c2ccccc12 | nt | nt | i | nt | 37.9 | 31.0 | i
O=C(N/N=C/c1cccc2cccnc12)c1ccccc1O | i | i | i | i | 32.1 | 100.9 | 79.2
COc1ccc(N=C2S/C(=C\c3ccc(N4CCOCC4)o3)C(=O)N2CCc2c[nH]c3ccccc23)cc1 | nt | nt | i | nt | 55.0 | 67.8 | i
Cc1cccc(/C=N/N(CCO)C2=NS(=O)(=O)c3ccccc32)c1 | i | nt | i | i | i | nt | nt
Cc1ccc(N/C(N)=N/c2nc3c(c(=O)[nH]2)CCCC3)c(C)c1 | nt | nt | i | nt | i | nt | nt
Cc1nn(-c2ccc3ccccc3c2)c(=O)c2ccccc12 | i | nt | i | i | i | nt | nt
COc1ccc(C2NC(=O)CCC2[N+](=O)[O-])c(OC)c1OC (stereo not given) | nt | i | nt | nt | nt | nt | nt
Cc1ccccc1NC(=O)N1CCc2ccccc2C1 | i | i | i | i | 32.3 | 80.1 | i
CC(=O)N1CCc2c(sc(NC(=O)c3ccc([N+](=O)[O-])o3)c2C#N)C1 | i | i | i | i | 33.4 | 82.0 | i
CCN1C(=O)[C@@H]2[C@@H](c3ccc(SC4CCCCC4)c(OC)c3)N3CCC[C@@]3(C(=O)OC)[C@@H]2C1=O | nt | i | nt | nt | nt | nt | nt
CCOC(=O)COc1ccc(S(=O)(=O)N2CCN(c3ccccc3F)CC2)cc1 | i | nt | i | nt | 36.1 | i | i
O=C(NCc1cccnc1)/C(=C\c1ccc(-c2ccc(Cl)c(Cl)c2)o1)S(=O)(=O)c1ccccc1 | i | i | i | i | 57.9 | 108.0 | 48.4
Oc1[nH]c2ccccc2c1N=NC(=S)N1CCOCC1 | i | nt | i | i | i | nt | nt
O=C1C(Cl)=C(Nc2ccc3cn[nH]c3c2)C(=O)c2ccccc21 | i | nt | i | i | 61.8 | 94.7 | 91.1
CC(=O)N(C1=C(Cl)C(=O)c2ccccc2C1=O)C1CCCCC1 | i | i | i | i | 51.6 | 115.2 | 61.0
Cc1oc2c(c1C(=O)NCc1cccnc1)C(=O)c1ccccc1C2=O | i | nt | i | i | 89.7 | 116.1 | 107.4
Oc1[nH]c2ccc(Br)cc2c1N=NC(=S)N1CCOCC1 | i | i | i | i | 32.7 | 101.5 | 58.3
SMILES | S1P3 antag | Pf gametocyte | S1P4 ag | Calb biofilm kill | S1P4 antag | S1P4 antag cf | S1P1 antag
O=C(/C=C/c1ccccc1)CC(O)(c1ccccc1)C(F)(F)C(F)F (stereo not given) | nt | i | i | nt | 58.5 | 106.4 | i
Cc1cc(Oc2ccc(=O)n(C)n2)nc(=S)[nH]1 | i | nt | i | i | i | nt | nt
O=C(/C=C/c1ccccc1)CC(O)(c1ccccc1)C(F)(F)F (stereo not given) | nt | nt | i | nt | 46.9 | 106.2 | 41.4
O=C1c2cccc3c([N+](=O)[O-])ccc(c23)C(=O)N1c1ccccn1 | nt | nt | i | nt | 104.7 | 112.8 | 151.2
O=c1c(Cl)c(Cl)cnn1Cc1nnc(-c2ccc(Cl)cc2)o1 | i | nt | i | i | 36.7 | 68.1 | i
Cc1ccc2oc(=O)n(CCCOc3ccccc3)c2c1 | i | i | i | nt | 34.1 | i | i
Clc1ccc(CNc2ccccc2NCc2ccc(Cl)nc2)cn1 | i | i | i | i | i | nt | nt
N#Cc1nccnc1S(=O)(=O)c1cccs1 | i | i | i | i | 40.9 | 96.9 | 55.9
CCOc1ccc(C2(C)CC(=O)N(C)C2=O)cc1 (stereo not given) | nt | i | nt | nt | nt | nt | nt
O=C(NC(Cc1ccccc1)C(=O)O)/C(=C/c1ccccc1)NC(=O)c1ccccc1 (stereo not given) | i | nt | i | i | 45.0 | i | i
COc1ccc(NC(=O)/C(Cl)=C(/Cl)S(=O)(=O)Cc2ccccc2)cn1 | nt | i | i | nt | 66.5 | 118.9 | 61.5
Nc1c(Cl)cnn(-c2ccccc2)c1=O | nt | i | nt | nt | nt | nt | nt
COc1ccc(OC)c(NC=C2C(=O)OC3(CCCCC3)OC2=O)c1 | i | i | i | nt | 32.3 | i | i
Cn1c(=NC(=O)C(C)(C)C)sc2cccc(F)c21 | i | i | i | i | i | nt | nt
Cc1ccc(N/C(N)=N/c2nc(C)cc(N3CCCCC3)n2)c(C)c1 | i | i | i | i | 44.7 | 44.9 | i
CC(C)/C=C/CN1CCN(CCCc2ccccc2)C(CCO)C1 (stereo not given) | nt | i | nt | nt | nt | nt | nt
CCCC(=O)OCCNc1cc(Sc2nc3ccccc3[nH]2)c2nonc2c1[N+](=O)[O-] | i | i | i | i | 51.5 | 106.1 | i
O=C(COC(=O)CCC(=O)c1ccc(F)cc1)NCc1ccco1 | i | i | i | i | i | nt | nt
CC(Nc1ccc(F)cc1F)C(=O)NC(=O)NC1CCCCC1 (stereo not given) | i | i | i | i | 30.2 | i | i
Cc1ccc(NC(=O)C(=O)NCc2ccc(/C=N/NC(=O)c3c(C)nc4ccccn34)o2)cc1 | i | i | i | i | i | nt | nt
Cc1ccccc1CS(=O)(=O)c1nnc([C@H](Cc2ccccc2)NC(=O)OC(C)(C)C)o1 | nt | nt | i | nt | 71.1 | 108.3 | i
Cc1ccc(C(=O)Nc2ccnc(-c3cccnc3)n2)cc1 | i | i | i | i | i | nt | nt
CCC(=O)Nc1cccc(-c2nc3ccccc3c(=O)o2)c1 | i | nt | i | nt | i | nt | nt
c1ccc(OCCN2CCN(C(c3ccccc3)c3ccccc3)CC2)cc1 | nt | i | nt | nt | nt | nt | nt
Cc1ccc(S(=O)(=O)N(c2ccccc2)C2CCS(=O)(=O)C2)cc1 (stereo not given) | i | i | i | nt | i | nt | nt
SMILES | S1P3 antag | Pf gametocyte | S1P4 ag | Calb biofilm kill | S1P4 antag | S1P4 antag cf | S1P1 antag
COc1ccc(N2C(=O)CC(N3CCN(S(=O)(=O)c4ccc(Cl)cc4)CC3)C2=O)cc1 (stereo not given) | i | nt | i | i | 30.0 | i | i
COc1cc(/C(C)=N\NC(=O)CSc2nc3ccccc3n2C)ccc1O | i | i | i | i | i | nt | nt
O=c1c(Cl)c(Cl)cnn1-c1ccccc1 | i | i | i | i | 101.1 | 122.3 | 72.0
COc1ccc(C2(CNC(=O)c3ccccc3)CCCC2)cc1OC | nt | i | nt | nt | nt | nt | nt
COC(=O)c1ccc2c(c1)C(C)(C)C(/C=C/c1ccccc1O)=[N+]2C | nt | nt | i | nt | 37.0 | 115.9 | 82.3
Cc1ccc(C2=Nc3ccccc3SC(c3cccc([N+](=O)[O-])c3)C2)cc1 (stereo not given) | i | nt | i | i | 45.5 | i | i
COC(=O)c1sc(NC(=O)c2ccco2)nc1C | i | nt | i | nt | i | nt | nt
Cc1sc(NC(=O)c2ccco2)c(CN2CCN(c3ccc(F)cc3)CC2)c1C | nt | i | i | nt | i | nt | nt
